Experimental data published in ChEMBL document CHEMBL1268949, “3D QSAR study, synthesis, and in vitro evaluation of (+)-5-FBVM as potential PET radioligand for the vesicular acetylcholine transporter (VAChT)” (Bioorg Med Chem, 2010).
pKi: −log10 of the molar value.

Legend:
[1] = species: Rattus norvegicus; assay: Selectivity ratio of Ki for sigma 1 receptor in rat cortical membranes to Ki for rat VAChT; type: cell membranes; details: Membrane
[2] = target: Sigma non-opioid intracellular receptor 1 (Rattus norvegicus, UniProt Q9R0C9); assay: Displacement of (-)-[3H]pentazocine from sigma 1 receptor in rat cortical membranes after 120 mins; type: cell membranes, Membrane
Outline: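 Radioligand displacement on rat cortical membrane homogenates with (−)-[3H]pentazocine (1070 GBq/mmol), in 50 mM TRIS–HCl pH 7.4 at room temperature. Each assay was run in triplicate at least three times, and IC50 was estimated by non-linear regression.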

[3] = target: T1, Vesicular acetylcholine transporter (Rattus norvegicus, UniProt Q62666); assay: Displacement of (-)-[3H]vesamicol from rat VAChT expressed in rat PC12 cells after 60 mins; type: cell-based, PC-12
T1 sequence (Q62666 whole entry): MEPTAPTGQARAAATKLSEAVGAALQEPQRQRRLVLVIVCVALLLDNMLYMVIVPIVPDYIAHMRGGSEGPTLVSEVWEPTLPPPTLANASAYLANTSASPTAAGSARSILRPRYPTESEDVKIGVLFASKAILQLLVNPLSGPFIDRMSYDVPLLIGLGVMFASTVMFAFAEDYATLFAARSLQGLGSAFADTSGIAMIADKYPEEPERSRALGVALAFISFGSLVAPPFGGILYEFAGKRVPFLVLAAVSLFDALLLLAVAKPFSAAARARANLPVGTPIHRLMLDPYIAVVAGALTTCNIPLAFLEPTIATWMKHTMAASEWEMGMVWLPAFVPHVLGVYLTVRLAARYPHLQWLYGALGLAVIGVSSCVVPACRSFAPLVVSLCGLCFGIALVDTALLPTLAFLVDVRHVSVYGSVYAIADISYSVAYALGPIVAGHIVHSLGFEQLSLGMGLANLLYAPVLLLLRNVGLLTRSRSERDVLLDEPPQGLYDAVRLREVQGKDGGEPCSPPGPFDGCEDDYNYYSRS
Outline: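 Displacement of (−)-[3H]vesamicol was run on homogenates of PC12 cells stably transfected with rat VAChT. (−)-Vesamicol in excess defined non-specific binding, and bound ligand was collected by filtration on a cell harvester. Triplicates, at least three times; IC50 by computational non-linear regression.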

[4] = Displacement of (-)-[3H]DTG from sigma 2 receptor in rat liver membranes after 120 mins; type: cell membranes, Membrane

Sequence of Sigma non-opioid intracellular receptor 1 (Q9R0C9 whole entry): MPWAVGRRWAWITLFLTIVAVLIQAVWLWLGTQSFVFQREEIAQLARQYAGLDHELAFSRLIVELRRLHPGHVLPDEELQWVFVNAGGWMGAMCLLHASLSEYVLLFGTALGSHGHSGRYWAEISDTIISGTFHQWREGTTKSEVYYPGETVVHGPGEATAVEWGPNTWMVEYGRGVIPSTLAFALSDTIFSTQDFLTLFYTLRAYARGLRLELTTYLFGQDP

| Ratio Ki [1] | pKi [2] | pKi [3] | pKi [4] | Compound |
| --- | --- | --- | --- | --- |
| 17 | 6.58 | 7.80 |  | O[C@@H]1Cc2cccc(I)c2C[C@H]1N1CCC(c2ccccc2)CC1 (racemic) |
| 10.7 | 6.68 | 7.71 |  | O[C@@H]1Cc2cccc(OCCF)c2C[C@H]1N1CCC(c2ccccc2)CC1 |
| 1.21 | 7.88 | 7.96 | 6.64 | OC1Cc2cccc(F)c2CC1N1CCC(c2ccccc2)CC1 (racemic) |
| 4.7 | 6.57 | 7.24 |  | O[C@H]1Cc2cccc(OCCF)c2C[C@@H]1N1CCC(c2ccccc2)CC1 |
| 16 | 6.19 | 7.39 |  | Nc1cccc2c1CC(N1CCC(c3ccccc3)CC1)C(O)C2 (racemic) |
| 5.48 | 7.42 | 8.16 | 6.28 | O[C@H]1Cc2cccc(F)c2C[C@@H]1N1CCC(c2ccccc2)CC1 |
| 0.97 | 8.45 | 8.43 | 6.60 | O[C@@H]1Cc2cccc(F)c2C[C@H]1N1CCC(c2ccccc2)CC1 |
